Compound activity: PubChem BioAssay, several laboratories
In the library only some 4.6% were active in any assay of this set; here they are far more common.
RAM network inh = inhibitors of the yeast RAM network, primary screen, dse1pr::URA3 reporter, 5-FOA selection; S. cerevisiae dse1pr::URA3 reporter, 5-FOA growth OD615, 2 d; analog-sensitive cbk1-as2 kinase mutant strain; actives 1.8% (n = 190,000); inhibition, % at 50 µM; AID 868, 2007;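 active = inhibition above a set limit, 3 SD over mean compound inhibition, cut at about 8.4% in these data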;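 also: 0% = DMSO-only wells with no growth and 100% = 10 µM 1-NA-PP1 full growth; inhibition rescues growth on 5-FOA so higher OD means more RAM inhibition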
NCF1 inh = p47phox/p22phox peptide binding inhibitors, primary screen, biochemical, uHTS, NADPH oxidase regulatory subunit. actives 0.53% (n = 220,000). AID 1274, 2008. fluorescence polarization, 2 h. inhibition, % at 24.7 µM;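 active = inhibition above about 30%, limit read from the data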;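 also: 0% = p47phox with labelled peptide and 100% = labelled peptide alone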
WT yeast gro inh = growth inhibition of WT strain, primary screen, mitochondrial fusion inhibitor project, WT and mutant strains, chemical genetic; AID 1362, 2008; actives 2.1% (n = 190,000); inhibition, % at 10 µM; mitochondrial fusion phenotypic screen; in the data active = inhibition above about 58%; tested in S. cerevisiae
Hck-Nef inh = inhibitors of Nef-activated human Hck kinase, primary screen, biochemical, Z-Lyte FRET, 384-well, Hck-YEEI | actives 0.68% (n = 220,000) | Tyrosine-protein kinase HCK (Homo sapiens), P08631 | inhibition, % at 20 µM | Recombinant Hck-YEEI plus Nef, Z-Lyte FRET kinase assay;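 active = Hck-Nef kinase inhibition above about 50%, limit read from the data; inactive = inhibition below that limit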;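 also: 0% = DMSO with Hck plus Nef and 100% = Hck alone without Nef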
Target sequence (P08631 whole entry, looked up): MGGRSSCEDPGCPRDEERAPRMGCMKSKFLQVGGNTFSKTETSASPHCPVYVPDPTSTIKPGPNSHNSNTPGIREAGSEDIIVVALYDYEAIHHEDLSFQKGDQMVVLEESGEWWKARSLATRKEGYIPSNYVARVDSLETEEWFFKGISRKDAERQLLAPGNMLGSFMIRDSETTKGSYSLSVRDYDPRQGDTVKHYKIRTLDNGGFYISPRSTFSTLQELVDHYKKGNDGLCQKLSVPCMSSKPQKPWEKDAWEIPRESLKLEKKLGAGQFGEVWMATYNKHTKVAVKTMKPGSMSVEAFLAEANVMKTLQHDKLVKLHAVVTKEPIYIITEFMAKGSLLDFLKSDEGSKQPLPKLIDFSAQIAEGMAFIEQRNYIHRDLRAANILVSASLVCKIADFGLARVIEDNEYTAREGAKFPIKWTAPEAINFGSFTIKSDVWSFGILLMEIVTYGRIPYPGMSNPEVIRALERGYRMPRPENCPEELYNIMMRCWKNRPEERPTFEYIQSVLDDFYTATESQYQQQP
Calb biofilm kill = clotrimazole potentiators killing C. albicans biofilm, primary screen, 4-compound mixtures; C. albicans biofilm persisters + clotrimazole, fluorescence viability; primary screen in compound mixtures of four per well; inhibition, % at 7.6 µM; actives 0.02% (n = 120,000); AID 1242, 2008;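 active = inhibition above 30.3% in the primary screen of four-compound pools, then above 30% when the compound was retested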;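 also: compounds exposed to preformed 24 h biofilms for 48 h; 0% = untreated biofilm control and 100% = clotrimazole plus chlorhexidine kill blank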
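Test system: C. albicans biofilms. Buffer or medium: RPMI/MOPS medium, pH 7.0. Timing: 48 h compound exposure at 37 °C. Technique: Alamar Blue fluorescence. Evaluation: percent inhibition of biofilm viability.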
Arbovirus anti = antivirals against arbovirus infection, primary screen, cell-based, full library, 10K replicate subset | arbovirus infection cell-based antiviral screen | inhibition, % at 10 µM | actives 0.37% (n = 200,000) | AID 1251, 2008; in the data active = inhibition above about 30%
RAM 5-FOA = 5-FOA growth of efflux-deficient control yeast, dose response, counter-screen for RAM network inhibitor project, S. cerevisiae, OD615. max inhibition, %. 1,200 tested, under 10 active. AID 1305, 2008. S. cerevisiae efflux-deficient reporter strain, 5-FOA growth OD615, 2 days. shares compounds with RAM network inh; call rule not given here;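 also: plate controls were vehicle for no effect and reference inhibitor for full effect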
Active calls of the source: *; . = not tested or not shown.

SMILES	RAM network inh	NCF1 inh	WT yeast gro inh	Hck-Nef inh	Calb biofilm kill	Arbovirus anti	RAM 5-FOA
CC(=O)Nc1nc(CCC(C)C)cc2c1c(=O)oc1ccccc12	1.4	2.2	33.4	5.0	.	-10.6	.
CCN(CC)S(=O)(=O)c1cccc(-c2nnc(SCCOc3ccc(Cl)cc3)o2)c1	15.9*	0.5	24.5	0.3	.	6.4	3.1
CC(C)OC(=O)c1ccc(COC(=O)c2cccc(-c3nnc(-c4ccccc4)o3)c2)cc1	12.7*	-33.2	0.5	6.0	1.4	-15.5	2.2
O=C(c1ccc(=O)[nH]n1)N1CCN(S(=O)(=O)c2ccc3ccccc3c2)CC1	2.1	-7.8	-14.3	13.6	9.4	3.7	.
CCOC(=O)c1c(-c2cccc(C)c2)csc1NC(=O)C1CC=CCC1C(=O)O (centres undefined)	2.1	-16.1	5.5	4.5	.	12.0	.
CCOC(=O)C1=C(c2ccccc2)N=C2SCC(=O)N2C1c1ccc(OC)c(OC)c1 (centres undefined)	1.6	-14.7	-8.9	-8.6	.	4.8	.
CCOC(=O)c1c(-c2cccc([N+](=O)[O-])c2)csc1NC(=O)CCCOc1ccccc1OC	14.8*	-14.2	1.8	0.7	11.9	-2.5	1.8
COc1ccc(C2CC(c3ccccc3)=NN2c2ccc(/C=N/NC(=O)c3ccncc3)cc2)cc1 (centres undefined)	12.8*	-1.5	19.6	3.7	.	-22.9	6.3
CSc1nc2ccc(S(=O)(=O)N3CCCCC3)cc2s1	5.0	-10.5	-9.6	-0.6	.	1.0	.
Cc1ccc(-c2cc(-c3ccccc3Cl)[nH]n2)c(O)c1	0.0	-11.1	69.3*	5.5	.	-40.1	.
Cc1cc(F)ccc1NC(=O)c1cccnc1	1.7	2.9	-13.5	9.3	10.2	1.1	.
O=C(/C=C/c1ccc(OCc2ccccc2)c(OCc2ccccc2)c1)c1cccnc1	13.8*	-10.5	0.3	1.7	14.0	-38.9	5.8
c1ccc2c(-c3cc(C4CCNCC4)[nH]n3)cccc2c1	2.5	-4.9	6.7	15.6	15.5	-35.6	.
Cc1cc(C)c(C)c(S(=O)(=O)N2CCC(C(=O)OCC(=O)N3c4ccccc4NC(=O)C3(C)C)CC2)c1C	12.1*	-54.9	29.8	-1.6	.	5.6	1.9
CCN(CC)S(=O)(=O)c1cccc(-c2nnc(SCCOc3ccccc3C)o2)c1	11.8*	-6.3	6.1	-4.3	.	-4.0	1.5
COc1ccc(-c2nc3ccccc3c(=O)n2CCOc2c(C)cccc2C)cc1	17.1*	-8.9	-13.2	3.6	10.4	7.0	6.4
O=C(O)C1CCCN1S(=O)(=O)c1cccs1 (centres undefined)	0.1	-10.6	-2.0	8.4	.	6.5	.
Cc1cc(C)c(C(=O)COC(=O)c2cccnc2Cl)c(C)c1	0.5	-3.2	-5.0	23.8	14.6	-0.2	.
COC(=O)c1cc2c(ccn2-c2ccc(F)cc2)n1Cc1cccc(OC)c1	12.6*	1.0	-21.7	0.9	14.5	-8.3	7.5
O=[N+]([O-])c1ccccc1Oc1ncccc1[N+](=O)[O-]	3.2	2.9	-18.7	12.1	-5.1	19.7	.
S=C(N=Nc1ccccc1)NNc1ccccc1	-0.8	-11.7	4.6	-1.2	5.7	1.6	.
CC(C)CC(NC(=O)C(CO)NC(=O)C1CCC(=O)N1)C(N)=O (centres undefined)	1.8	-2.8	-8.2	18.0	15.2	23.7	.
CCN(CC)S(=O)(=O)c1cccc(-c2nnc(SCCOc3ccccc3)o2)c1	13.2*	-0.8	11.0	-0.2	.	-6.0	3.1
Cc1cc(C)c(NC(=O)/C(=C/c2ccccc2)c2ccccc2)c(C)c1	13.4*	-0.6	15.2	4.6	-6.5	-10.1	2.6
O=C(CN(Cc1cccs1)S(=O)(=O)c1ccc(S(=O)(=O)NC2CCCCC2)cc1)Nc1ccccc1	13.8*	-4.5	2.9	1.2	10.1	-15.5	1.4
COC(=O)[C@H](Cc1ccccc1)NC(=O)[C@@]1(C)C[C@@H]1[C@@H](NC(=O)OCc1ccccc1)c1ccccc1	12.7*	-16.8	31.9	-2.8	12.0	5.2	4.9
CCCC1S/C(=N/N=C/c2ccc(OC)cc2)N(Cc2ccccc2)C1=O (centres undefined)	14.9*	-4.8	7.5	-14.8	.	14.9	3.3
